Four molecules from ChEMBL document CHEMBL5696442, “Discovery of type II inhibitors of TGFβ-activated kinase 1 (TAK1) and mitogen-activated protein kinase kinase kinase kinase 2 (MAP4K2)” (J Med Chem, 2015) can be followed below.

Assay [1] deals with Misshapen-like kinase 1 (Homo sapiens) (UniProt Q8N4C8). As to the kind of experiment: Inhibition of ZC3 Lys2 labeling site in human Huh-7 cell lysate at 1 uM by KiNativ Profiling analysis relative to control. It is filed as subcellular.
Assay [2] has as its target Tyrosine-protein kinase receptor UFO (Homo sapiens) (UniProt P30530). Put plainly: Inhibition of AXL ACT labeling site in human A-375 cells at 0.05 uM by KiNativ Profiling analysis relative to control. It is filed as cell-based.
Assay [3] deals with Calcium/calmodulin-dependent protein kinase kinase 2 (Homo sapiens) (UniProt Q96RR4). As to the kind of experiment: Inhibition of CaMKK2 Lys2 labeling site in human A-375 cells at 5 uM by KiNativ Profiling analysis relative to control. It is filed as cell-based. The essentials:
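Live A375 melanoma cells were treated with compound at 5 or 0.5 μM. The cells were then lysed, and the lysates were labeled with a lysine-reactive ATP or ADP-biotin acyl probe (KiNativ). Inhibition is the compound's protection of each kinase labeling-site peptide from probe labeling, relative to untreated control.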

Assay [4] concerns the target Phosphatidylinositol 4-kinase beta (Homo sapiens) (UniProt Q9UBF8). Put plainly: Inhibition of PI4KB ATP labeling site harbouring VPHTQAVVLNSKDK in human A-375 cells at 5 uM by KiNativ Profiling analysis relative to control. It is filed as cell-based.
A short description of assay [5]: Inhibition of KHS1 Lys2 labeling site in human A-375 cells at 0.5 uM by KiNativ Profiling analysis relative to control. As to conditions: condition cancer.
For assay [6], the target named is T1, Serine/threonine-protein kinase TAO3 (Homo sapiens) (UniProt Q9H2K8).
T1 sequence (whole entry): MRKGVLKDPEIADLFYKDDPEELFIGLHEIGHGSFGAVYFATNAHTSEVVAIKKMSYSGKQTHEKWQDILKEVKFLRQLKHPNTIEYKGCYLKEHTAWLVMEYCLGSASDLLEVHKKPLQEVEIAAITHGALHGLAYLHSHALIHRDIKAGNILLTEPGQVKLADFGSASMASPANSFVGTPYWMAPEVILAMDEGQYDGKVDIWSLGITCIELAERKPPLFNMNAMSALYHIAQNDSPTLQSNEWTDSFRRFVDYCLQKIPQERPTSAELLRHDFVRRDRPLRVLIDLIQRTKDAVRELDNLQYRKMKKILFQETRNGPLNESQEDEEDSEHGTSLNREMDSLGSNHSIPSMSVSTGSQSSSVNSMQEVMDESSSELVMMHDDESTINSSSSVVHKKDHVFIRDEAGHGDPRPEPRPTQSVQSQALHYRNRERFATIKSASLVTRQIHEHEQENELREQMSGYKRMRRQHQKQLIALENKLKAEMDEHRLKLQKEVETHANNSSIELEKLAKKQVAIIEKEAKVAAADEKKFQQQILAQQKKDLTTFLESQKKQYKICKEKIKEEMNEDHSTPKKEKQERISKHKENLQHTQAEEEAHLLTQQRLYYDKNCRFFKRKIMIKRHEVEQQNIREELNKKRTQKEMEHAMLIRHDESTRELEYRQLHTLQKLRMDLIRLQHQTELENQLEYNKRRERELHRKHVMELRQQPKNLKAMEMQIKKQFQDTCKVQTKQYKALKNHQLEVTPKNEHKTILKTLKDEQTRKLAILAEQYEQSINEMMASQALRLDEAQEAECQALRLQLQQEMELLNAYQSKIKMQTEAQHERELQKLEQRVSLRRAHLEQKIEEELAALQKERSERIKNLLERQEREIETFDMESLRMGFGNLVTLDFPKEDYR
Put plainly: Inhibition of TAO3 Lys2 labeling site in human A-375 cells at 0.5 uM by KiNativ Profiling analysis relative to control. It is filed as cell-based.

Assay [7] has as its target Serine/threonine-protein kinase B-raf (Homo sapiens, UniProt P15056). As to the kind of experiment: Inhibition of BRAF Lys2 labeling site in human A-375 cells at 5 uM by KiNativ Profiling analysis relative to control. It is filed as cell-based. The essentials:
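Live A375 melanoma cells were treated with compound at 5 or 0.5 μM, then lysed. The lysates were labeled with a lysine-reactive ATP or ADP-biotin probe. Kinase protection from probe labeling was measured by KiNativ.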

Assay [8] has as its target T2, Mitogen-activated protein kinase 12 (Homo sapiens) (UniProt P53778).
T2 sequence (whole entry): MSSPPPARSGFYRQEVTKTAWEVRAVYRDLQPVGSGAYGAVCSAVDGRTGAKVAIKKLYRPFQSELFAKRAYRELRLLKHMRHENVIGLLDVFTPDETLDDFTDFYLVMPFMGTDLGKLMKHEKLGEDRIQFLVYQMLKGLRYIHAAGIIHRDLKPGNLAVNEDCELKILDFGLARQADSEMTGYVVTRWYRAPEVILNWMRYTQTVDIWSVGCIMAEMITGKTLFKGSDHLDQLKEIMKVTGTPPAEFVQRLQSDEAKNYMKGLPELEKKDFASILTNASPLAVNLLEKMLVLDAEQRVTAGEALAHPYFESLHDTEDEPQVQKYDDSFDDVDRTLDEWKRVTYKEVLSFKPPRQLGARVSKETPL
As to the kind of experiment: Inhibition of p38 gamma Lys2 labeling site in human A-375 cells at 0.5 uM by KiNativ Profiling analysis relative to control. It is filed as cell-based.

For assay [9], the target named is Cyclin-dependent kinase 2 (Homo sapiens) (UniProt P24941). Put plainly: Inhibition of CDK2 Lys1 labeling site in human A-375 cells at 0.05 uM by KiNativ Profiling analysis relative to control. It is filed as cell-based.
The target of assay [10] is T3, Mitogen-activated protein kinase 13 (Homo sapiens) (UniProt O15264).
T3 sequence (whole entry): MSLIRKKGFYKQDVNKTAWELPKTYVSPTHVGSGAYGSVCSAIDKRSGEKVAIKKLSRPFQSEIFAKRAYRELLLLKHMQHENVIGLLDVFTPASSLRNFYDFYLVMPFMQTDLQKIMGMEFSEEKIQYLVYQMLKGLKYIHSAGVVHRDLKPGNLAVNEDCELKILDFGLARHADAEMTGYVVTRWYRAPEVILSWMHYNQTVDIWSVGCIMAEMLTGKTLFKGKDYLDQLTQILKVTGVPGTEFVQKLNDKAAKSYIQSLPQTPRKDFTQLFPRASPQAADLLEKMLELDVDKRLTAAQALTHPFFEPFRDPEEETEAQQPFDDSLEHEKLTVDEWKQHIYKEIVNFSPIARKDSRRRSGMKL
Put plainly: Inhibition of p38 delta Lys2 labeling site in human A-375 cells at 0.5 uM by KiNativ Profiling analysis relative to control. It is filed as cell-based.

Assay [11] concerns the target TRAF2 and NCK-interacting protein kinase (Homo sapiens) (UniProt Q9UKE5). As to the kind of experiment: Inhibition of ZC2 Lys2 labeling site in human A-375 cells at 0.5 uM by KiNativ Profiling analysis relative to control. It is filed as cell-based.
Assay [12] deals with Tyrosine-protein kinase Fer (Homo sapiens, UniProt P16591). As to the kind of experiment: Inhibition of FER Lys1 labeling site harbouring TSVAVKTCKEDLPQELKin human A-375 cells at 5 uM by KiNativ Profiling analysis relative to control. It is filed as cell-based.
Chain of Tyrosine-protein kinase Fer (P16591 whole entry, looked up): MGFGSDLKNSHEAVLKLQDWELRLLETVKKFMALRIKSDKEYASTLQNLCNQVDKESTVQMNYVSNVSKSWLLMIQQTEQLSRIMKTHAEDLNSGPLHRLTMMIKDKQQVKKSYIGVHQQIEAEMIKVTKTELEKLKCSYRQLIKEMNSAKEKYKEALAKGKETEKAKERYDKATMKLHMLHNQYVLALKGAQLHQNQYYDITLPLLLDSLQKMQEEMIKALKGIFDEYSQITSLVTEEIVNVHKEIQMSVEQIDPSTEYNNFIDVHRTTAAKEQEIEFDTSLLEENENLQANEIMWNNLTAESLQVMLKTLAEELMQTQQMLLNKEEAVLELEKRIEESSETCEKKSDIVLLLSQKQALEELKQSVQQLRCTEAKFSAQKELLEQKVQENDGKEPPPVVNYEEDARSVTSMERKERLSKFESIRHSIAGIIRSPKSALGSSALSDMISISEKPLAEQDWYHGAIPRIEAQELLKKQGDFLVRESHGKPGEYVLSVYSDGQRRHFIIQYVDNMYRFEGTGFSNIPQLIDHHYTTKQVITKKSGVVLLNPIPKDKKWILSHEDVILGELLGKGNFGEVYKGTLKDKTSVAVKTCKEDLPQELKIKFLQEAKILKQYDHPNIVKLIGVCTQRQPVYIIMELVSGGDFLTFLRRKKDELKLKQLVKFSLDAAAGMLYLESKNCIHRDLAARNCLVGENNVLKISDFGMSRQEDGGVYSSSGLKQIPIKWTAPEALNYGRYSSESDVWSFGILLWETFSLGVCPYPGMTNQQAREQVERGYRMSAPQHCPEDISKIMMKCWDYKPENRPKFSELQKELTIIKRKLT

Chain of Serine/threonine-protein kinase B-raf (P15056 whole entry): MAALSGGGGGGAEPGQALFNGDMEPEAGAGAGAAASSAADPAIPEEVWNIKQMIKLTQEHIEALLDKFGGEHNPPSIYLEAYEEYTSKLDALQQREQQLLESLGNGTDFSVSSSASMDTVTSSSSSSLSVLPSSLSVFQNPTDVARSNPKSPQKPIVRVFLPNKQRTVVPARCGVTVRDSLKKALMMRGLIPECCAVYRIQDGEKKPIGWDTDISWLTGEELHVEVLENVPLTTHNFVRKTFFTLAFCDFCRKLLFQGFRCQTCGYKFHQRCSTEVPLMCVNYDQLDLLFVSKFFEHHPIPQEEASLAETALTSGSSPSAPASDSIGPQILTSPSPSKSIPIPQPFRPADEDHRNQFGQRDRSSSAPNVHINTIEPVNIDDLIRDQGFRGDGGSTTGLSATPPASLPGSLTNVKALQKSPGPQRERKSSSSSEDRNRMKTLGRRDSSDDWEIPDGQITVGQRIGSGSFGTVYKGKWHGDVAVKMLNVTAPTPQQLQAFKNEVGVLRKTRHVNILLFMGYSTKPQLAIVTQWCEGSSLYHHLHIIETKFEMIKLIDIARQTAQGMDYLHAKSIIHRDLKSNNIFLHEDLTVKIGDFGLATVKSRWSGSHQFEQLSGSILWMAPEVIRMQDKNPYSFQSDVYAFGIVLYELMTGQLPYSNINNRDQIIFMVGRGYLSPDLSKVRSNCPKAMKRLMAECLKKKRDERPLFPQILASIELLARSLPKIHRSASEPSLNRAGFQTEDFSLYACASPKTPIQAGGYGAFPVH
Chain of Calcium/calmodulin-dependent protein kinase kinase 2 (Homo sapiens) (Q96RR4 2-588 limits assumed): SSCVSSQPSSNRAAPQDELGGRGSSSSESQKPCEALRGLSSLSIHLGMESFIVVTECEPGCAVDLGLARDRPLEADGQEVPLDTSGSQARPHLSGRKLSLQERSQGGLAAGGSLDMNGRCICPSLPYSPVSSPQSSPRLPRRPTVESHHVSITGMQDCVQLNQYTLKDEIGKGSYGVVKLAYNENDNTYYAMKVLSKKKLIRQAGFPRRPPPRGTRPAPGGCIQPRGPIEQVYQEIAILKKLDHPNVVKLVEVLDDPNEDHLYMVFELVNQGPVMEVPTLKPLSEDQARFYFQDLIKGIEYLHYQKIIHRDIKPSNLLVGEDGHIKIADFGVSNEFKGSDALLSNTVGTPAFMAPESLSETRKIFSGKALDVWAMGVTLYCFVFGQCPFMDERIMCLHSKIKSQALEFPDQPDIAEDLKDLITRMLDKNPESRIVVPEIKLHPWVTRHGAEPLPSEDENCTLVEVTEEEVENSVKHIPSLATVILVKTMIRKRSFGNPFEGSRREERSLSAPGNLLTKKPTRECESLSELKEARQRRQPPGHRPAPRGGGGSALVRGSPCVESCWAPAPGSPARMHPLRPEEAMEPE
Chain of Phosphatidylinositol 4-kinase beta (Homo sapiens) (Q9UBF8 2-816 limits assumed): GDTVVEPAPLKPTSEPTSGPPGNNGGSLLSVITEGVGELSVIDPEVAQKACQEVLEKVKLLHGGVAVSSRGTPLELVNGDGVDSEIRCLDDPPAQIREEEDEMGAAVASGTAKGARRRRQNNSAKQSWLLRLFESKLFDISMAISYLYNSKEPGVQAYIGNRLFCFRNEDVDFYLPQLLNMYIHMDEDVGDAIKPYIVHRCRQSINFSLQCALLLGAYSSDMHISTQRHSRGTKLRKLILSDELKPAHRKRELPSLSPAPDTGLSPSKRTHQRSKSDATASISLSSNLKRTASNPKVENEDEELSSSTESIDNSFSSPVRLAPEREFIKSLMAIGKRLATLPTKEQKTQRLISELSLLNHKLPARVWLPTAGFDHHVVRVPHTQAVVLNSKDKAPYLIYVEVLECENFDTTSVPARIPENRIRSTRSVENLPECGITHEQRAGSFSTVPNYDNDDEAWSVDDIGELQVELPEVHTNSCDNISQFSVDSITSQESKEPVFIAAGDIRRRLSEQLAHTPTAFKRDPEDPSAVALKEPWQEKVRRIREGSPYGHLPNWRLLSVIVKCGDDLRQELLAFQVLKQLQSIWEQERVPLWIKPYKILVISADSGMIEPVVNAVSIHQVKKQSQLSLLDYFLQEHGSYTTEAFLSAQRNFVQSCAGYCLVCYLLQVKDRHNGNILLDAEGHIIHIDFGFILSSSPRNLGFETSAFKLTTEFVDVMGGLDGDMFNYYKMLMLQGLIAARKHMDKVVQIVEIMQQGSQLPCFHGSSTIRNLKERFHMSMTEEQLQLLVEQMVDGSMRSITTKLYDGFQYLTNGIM
Chain of Tyrosine-protein kinase receptor UFO (Homo sapiens) (P30530 whole entry): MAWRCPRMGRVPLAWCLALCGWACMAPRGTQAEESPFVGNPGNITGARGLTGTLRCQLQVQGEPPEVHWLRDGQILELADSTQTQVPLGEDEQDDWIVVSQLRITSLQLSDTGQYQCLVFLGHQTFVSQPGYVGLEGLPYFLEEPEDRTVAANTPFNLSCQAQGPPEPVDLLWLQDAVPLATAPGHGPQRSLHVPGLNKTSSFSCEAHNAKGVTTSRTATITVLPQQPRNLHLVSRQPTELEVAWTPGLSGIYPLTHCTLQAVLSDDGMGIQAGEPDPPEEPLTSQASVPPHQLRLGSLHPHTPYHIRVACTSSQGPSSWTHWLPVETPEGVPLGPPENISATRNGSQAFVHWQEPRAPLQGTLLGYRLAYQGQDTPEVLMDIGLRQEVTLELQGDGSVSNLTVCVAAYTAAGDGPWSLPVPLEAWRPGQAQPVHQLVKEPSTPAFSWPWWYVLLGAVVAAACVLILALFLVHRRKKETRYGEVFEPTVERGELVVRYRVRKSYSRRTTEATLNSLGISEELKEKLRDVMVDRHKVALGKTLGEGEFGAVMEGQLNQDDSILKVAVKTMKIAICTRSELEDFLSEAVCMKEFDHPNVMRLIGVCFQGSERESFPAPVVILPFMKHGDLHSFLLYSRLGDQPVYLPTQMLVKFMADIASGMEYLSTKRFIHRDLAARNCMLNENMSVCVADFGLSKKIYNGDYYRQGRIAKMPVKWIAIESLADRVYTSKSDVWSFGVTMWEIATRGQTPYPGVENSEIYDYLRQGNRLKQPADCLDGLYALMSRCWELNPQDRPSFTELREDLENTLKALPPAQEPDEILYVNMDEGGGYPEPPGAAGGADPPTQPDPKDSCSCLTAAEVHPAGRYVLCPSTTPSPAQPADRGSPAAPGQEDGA

Consider `CNc1cc(Oc2cc(C(=O)Nc3cc(N4CCN(C)CC4)cc(C(F)(F)F)c3)ccc2C)ncn1`, for which, in assay [1], the inhibition amounted to 2.7%.

With `CCN1CCN(Cc2ccc(NC(=O)c3ccc(C)c(/C=C/c4cnc5[nH]ccc5c4OC)c3)cc2C(F)(F)F)CC1`, the inhibition in [2] was 10.1%; in assay [3], 3.9%; in assay [4] it was -6.8%; in [6] it was 6.6%; in assay [7], 61.5%; in assay [8], 25.2%. Also, the inhibition in [9] is 13.8%; in assay [10], 25.2%; in [11], 48.1%; in [12], 77.9%. Further, the inhibition at 0.5 µM in [5] worked out at 36%.

On to `CNc1cc(Oc2cc(C(=O)Nc3cc(-n4cnc(C)c4)cc(C(F)(F)F)c3)ccc2C)ncn1`, for which, in [1], the inhibition was determined as 24.1%.

`CCN1CCN(Cc2ccc(NC(=O)c3ccc(C)c(Oc4ccnc5[nH]ccc45)c3)cc2C(F)(F)F)CC1`: the inhibition in [2] is 12.4%; in [3] it was 34.8%; in assay [4] it was -5.8%; in assay [6] it was -5.6%; in [7], 66.8%; in assay [8], 86.2%. Moreover, the inhibition in [9] was 16.1%; in assay [10] it was 86.2%; in assay [11], 70.8%; in [12], 98.1%. The inhibition at 0.5 µM in assay [5] is -0.3%.
